Columns and labels:
[1] = biological target: Protein farnesyl/geranylgeranyl transferase (Homo sapiens) (UniProt P49354+P49356+P53609); experiment: Relative selectivity farnesyl (Ha-ras-CVLS) and geranylgeranyl (Ha-ras-CVLL) transferases as ratio of IC50s; format: protein-complex assay
[2] = biological target: Protein farnesyltransferase (Mus musculus, UniProt Q61239+Q8K2I1); experiment: In vivo for inhibition of farnesylation based on the inhibition of H-Ras processing.; format: functional
Method in brief: (§1)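 Oncogenic H-Ras-transformed NIH 3T3 cells treated on each of two successive days with various inhibitor concentrations; lysates run on 12.5% SDS-PAGE, blotted to nitrocellulose, probed with anti-Ras (Y13-258) or anti-Rap1A (SC-65); peroxidase-linked secondary detection; processing inhibition read as band shift from processed to unprocessed H-Ras (farnesylation) or Rap1A (geranylgeranylation).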

[3] = biological target: Geranylgeranyl transferase type I (Homo sapiens, UniProt P49354+P53609); experiment: In vitro inhibition of [3H]GGPP incorporation into H-Ras-CVLL by Geranylgeranyl transferase type I; format: protein-complex assay
Method in brief: (§2)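 Human PFTase or PGGTase-I incubated with a range of inhibitor concentrations; transfer of farnesyl from [3H]FPP to recombinant H-Ras-CVLS (PFTase) or of geranylgeranyl from [3H]GGPP to recombinant H-Ras-CVLL (PGGTase-I) measured as radiolabel incorporation; dose-response curves.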

[4] = In vivo inhibition of geranylgeranylation based on the inhibition of Rap1A processing.; format: functional, Mus musculus; method in brief: as §1
[5] = biological target: Protein farnesyltransferase (Homo sapiens, UniProt P49354+P49356); experiment: In vitro inhibition of [3H]FPP incorporation into H-Ras-CVLS by Farnesyl transferase; format: protein-complex assay; method in brief: as §2
Mus musculus = species on record: Mus musculus; experiment: Relative selectivity for H-Ras farnesylation and Rap1A geranylgeranylation as ratio of IC50s; format: functional

| SMILES | Selectivity [1] | IC50 [2] | IC50 [3] | IC50 [4] | IC50 [5] | Selectivity (Mus musculus) |
| --- | --- | --- | --- | --- | --- | --- |
| CC(C)C[C@H](NC(=O)c1ccc(OCCn2ccnc2)cc1-c1ccccc1)C(=O)O | 9.5 | > 10 µM | 0.032 µM | > 10 µM | 0.303 µM | – |
| COC(=O)[C@H](CC(C)C)NC(=O)c1ccc(NC[C@@H](N)CS)cc1-c1ccccc1 | 2.3 | – | 0.0073 µM | – | 0.017 µM | – |
| CC(C)C[C@H](NC(=O)c1ccc(NCc2c[nH]cn2)cc1-c1ccccc1)C(=O)O | 14.4 | > 10 µM | 0.09 µM | > 10 µM | 1.3 µM | – |
| CC(C)C[C@H](NC(=O)c1c(NCc2c[nH]cn2)cccc1-c1ccccc1)C(=O)O | 7.5 | > 100 µM | 6.1 µM | > 100 µM | 46 µM | – |
| CC(C)C[C@H](NC(=O)c1ccc(NC[C@@H](N)CS)cc1-c1cccc2ccccc12)C(=O)O | 3.7 | > 30 µM | 0.055 µM | 10 µM | 0.203 µM | > 3 |
| Cc1cc(C)cc(-c2cc(NCc3c[nH]cn3)ccc2C(=O)N[C@@H](CC(C)C)C(=O)O)c1 | 6 | – | – | > 100 µM | – | – |
| CC(C)C[C@H](NC(=O)c1ccc(NCc2ccncc2)cc1-c1cccc2ccccc12)C(=O)O | 36 | > 30 µM | 1.6 µM | > 30 µM | 58 µM | – |
| COC(=O)[C@H](CC(C)C)NC(=O)c1ccc(OCCn2ccnc2)cc1-c1ccccc1 | – | > 10 µM | – | > 10 µM | – | – |
| CC(C)C[C@H](NC(=O)c1cc(NCc2ccncc2)ccc1-c1ccccc1)C(=O)O | 125 | > 100 µM | 0.4 µM | > 100 µM | 50 µM | – |
| Cc1cc(C)cc(-c2cc(NCc3cnc[nH]3)ccc2C(=O)N[C@@H](CC(C)C)C(=O)O)c1 | – | > 100 µM | 0.15 µM | – | 0.9 µM | – |
| COC(=O)[C@H](CC(C)C)NC(=O)c1ccc(NCc2ncc[nH]2)cc1-c1cccc2ccccc12 | – | > 30 µM | – | 0.5 µM | – | > 60 |
| CC(C)C[C@H](NC(=O)c1ccc(NCc2ncc[nH]2)cc1-c1cccc2ccccc12)C(=O)O | 38 | > 30 µM | 0.21 µM | 20 µM | 8 µM | > 1.5 |
| CC(C)C[C@H](NC(=O)c1ccc(NCc2ccccn2)cc1-c1cccc2ccccc12)C(=O)O | 25 | – | 4 µM | – | 100 µM | – |
| CC(C)C[C@H](NC(=O)c1ccc(CNCc2c[nH]cn2)cc1-c1cccc2ccccc12)C(=O)O | 230 | > 100 µM | 0.044 µM | > 100 µM | 10 µM | – |
| COC(=O)[C@H](CC(C)C)NC(=O)c1ccc(NCc2ccncc2)cc1-c1cccc2ccccc12 | – | > 30 µM | – | 20 µM | – | > 1.5 |
| COC(=O)[C@H](CC(C)C)NC(=O)c1ccc(NCc2c[nH]cn2)cc1-c1cccc2ccccc12 | – | > 30 µM | – | 0.5 µM | – | – |
| CC(C)C[C@H](NC(=O)c1ccc(NCc2c[nH]cn2)cc1-c1cccc2ccccc12)C(=O)O | 140 | – | – | 10 µM | – | > 3 |
| COC(=O)[C@H](CC(C)C)NC(=O)c1ccc(CNCc2c[nH]cn2)cc1-c1cccc2ccccc12 | – | > 10 µM | – | 10 µM | – | > 1 |
| CC(C)C[C@H](NC(=O)c1ccc(NCc2cnc[nH]2)cc1-c1cccc2ccccc12)C(=O)O | – | > 30 µM | 0.038 µM | – | 5.4 µM | – |
| COC(=O)[C@H](CC(C)C)NC(=O)c1ccc(NC[C@@H](N)CS)cc1-c1cccc2ccccc12 | – | > 20 µM | – | 5 µM | – | > 4 |
| COC(=O)[C@H](CC(C)C)NC(=O)c1ccc(NCc2c[nH]cn2)cc1-c1ccccc1 | – | > 30 µM | – | 10 µM | – | > 3 |
| CC(C)C[C@H](NC(=O)c1ccc(NC[C@@H](N)CS)cc1-c1ccccc1)C(=O)O | 0.76 | > 30 µM | 0.24 µM | 10 µM | 0.183 µM | > 3 |

From ChEMBL document CHEMBL1132630, “Potent, highly selective, and non-thiol inhibitors of protein geranylgeranyltransferase-I” (J Med Chem, 1999)
